“And” between values parts separate entries of the source, which are not always exact repeats. Equal entries are not always repeated. Blank lines part the entries; values can stand above or below the molecule they belong to.
Key:
LNCaP cells = assay: Flow cytometry on LNCaP cells; format: cell-based; details: HT1080.wt as reference
In short: (§1)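 Fluorescein-conjugated test compounds were incubated with PSMA-positive cells (HT1080.hPSMA, LNCaP), with PSMA-negative HT1080.wt cells as reference. Cell-bound fluorescence was measured by flow cytometry to assess recognition of PSMA in a native cellular environment.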

HT1080.hPSMA cells = assay: Flow cytometry on HT1080.hPSMA cells; format: cell-based, human; details: HT1080.hPSMA vs HT1080.wt; fluorescein-labelled compounds 50-250 nM
In short: as §1

human recombinant PSMA = human recombinant PSMA (Homo sapiens, UniProt Q04609); assay: Fluorescence polarization; format: binding
Chain of human recombinant PSMA (Q04609 whole entry): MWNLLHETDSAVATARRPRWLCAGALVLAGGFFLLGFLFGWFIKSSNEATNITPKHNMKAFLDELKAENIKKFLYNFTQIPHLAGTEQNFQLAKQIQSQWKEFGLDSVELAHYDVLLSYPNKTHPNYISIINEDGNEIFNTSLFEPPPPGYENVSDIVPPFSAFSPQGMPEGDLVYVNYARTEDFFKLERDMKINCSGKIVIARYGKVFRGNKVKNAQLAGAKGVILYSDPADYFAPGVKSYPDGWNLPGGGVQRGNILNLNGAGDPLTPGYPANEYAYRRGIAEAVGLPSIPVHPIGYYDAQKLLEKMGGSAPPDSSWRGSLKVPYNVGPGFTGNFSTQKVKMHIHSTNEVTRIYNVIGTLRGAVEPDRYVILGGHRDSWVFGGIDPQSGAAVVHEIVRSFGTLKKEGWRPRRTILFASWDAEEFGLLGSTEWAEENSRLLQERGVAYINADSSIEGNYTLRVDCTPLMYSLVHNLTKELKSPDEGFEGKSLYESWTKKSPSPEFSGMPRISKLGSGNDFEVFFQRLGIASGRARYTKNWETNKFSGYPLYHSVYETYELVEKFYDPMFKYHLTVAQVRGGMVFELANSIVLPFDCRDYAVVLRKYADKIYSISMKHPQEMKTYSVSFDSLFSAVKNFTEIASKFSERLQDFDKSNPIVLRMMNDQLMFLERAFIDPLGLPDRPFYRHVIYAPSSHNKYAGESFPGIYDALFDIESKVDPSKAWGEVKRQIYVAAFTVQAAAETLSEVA

human recombinant GCPIII = human recombinant GCPIII (Homo sapiens, UniProt Q9Y3Q0); assay: Fluorescence polarization; format: binding; details: for fold selectivity (fold higher dissociation constant towards GCPIII): compared to the original HIT3; for affinity against GCPIII (in words) / Kd: off-DNA FP; for Kd: KD,GCPIII
Chain of human recombinant GCPIII (Q9Y3Q0 whole entry): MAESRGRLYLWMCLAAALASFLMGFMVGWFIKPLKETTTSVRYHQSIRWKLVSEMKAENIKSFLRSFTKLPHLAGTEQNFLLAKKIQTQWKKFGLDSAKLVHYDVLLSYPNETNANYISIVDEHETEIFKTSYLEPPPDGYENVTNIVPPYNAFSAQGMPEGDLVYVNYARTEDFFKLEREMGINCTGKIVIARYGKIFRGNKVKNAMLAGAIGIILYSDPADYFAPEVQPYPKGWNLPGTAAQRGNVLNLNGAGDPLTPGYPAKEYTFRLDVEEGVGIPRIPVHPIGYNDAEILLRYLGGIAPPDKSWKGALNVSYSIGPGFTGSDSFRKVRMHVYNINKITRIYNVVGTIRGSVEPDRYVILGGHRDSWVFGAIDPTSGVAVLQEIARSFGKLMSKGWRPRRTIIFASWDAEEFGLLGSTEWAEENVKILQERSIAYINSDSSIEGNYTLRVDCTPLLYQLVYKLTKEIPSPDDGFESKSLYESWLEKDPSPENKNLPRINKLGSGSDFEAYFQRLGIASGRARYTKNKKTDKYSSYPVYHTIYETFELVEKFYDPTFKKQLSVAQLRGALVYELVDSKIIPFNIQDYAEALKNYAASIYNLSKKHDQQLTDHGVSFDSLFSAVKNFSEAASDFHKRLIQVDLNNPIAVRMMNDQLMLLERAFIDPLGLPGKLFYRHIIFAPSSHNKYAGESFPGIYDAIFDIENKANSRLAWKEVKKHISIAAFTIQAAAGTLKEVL

PSMA = details: read-out: IC50,PSMA; cited from earlier work
HT1080.hPSMA tumors = assay: Quantitative in vivo biodistribution in tumor-bearing mice; set-up: species or system BALB/c nude mice; details: 2 h after i.v., n = 3
[1] = in combination with best standard of care; cited from earlier work

SMILES: O=C(O)CC[C@H](NC(=O)N[C@@H](CCC(=O)NCCOCCOCCNC(=S)Nc1ccc2c(c1)C(=O)OC21c2ccc(O)cc2Oc2cc(O)ccc21)C(=O)O)C(=O)O [Compound 12]
binding to PSMA on cells, fluorescence shift by flow cytometry (LNCaP cells): avidly bound to PSMA | binding to PSMA on cells, fluorescence shift by flow cytometry (HT1080.hPSMA cells): avidly bound to PSMA

Kd (human recombinant PSMA): 1.3 ± 0.7 nM | fold selectivity (fold higher dissociation constant towards GCPIII) (human recombinant GCPIII): ~40 fold
SMILES: C#CC[C@@H](NC(=O)[C@@H]1C[C@@H](C2CCCCC2)CN1C(=O)CSC1CCN(C(=O)CC[C@H](NC(=O)N[C@@H](CCC(=O)O)C(=O)O)C(=O)O)CC1)C(=O)NCCOCCOCCNC(=S)Nc1ccc2c(c1)C(=O)OC21c2ccc(O)cc2Oc2cc(O)ccc21 [Compound 10]

Kd (human recombinant PSMA): 0.9 ± 0.5 nM | fold selectivity (fold higher dissociation constant towards GCPIII) (human recombinant GCPIII): ~40 fold
SMILES: C#CC[C@H](NC(=O)[C@@H]1C[C@@H](C2CCCCC2)CN1C(=O)CSC1CCN(C(=O)CC[C@H](NC(=O)N[C@@H](CCC(=O)O)C(=O)O)C(=O)O)CC1)C(=O)NCCOCCOCCNC(=S)Nc1ccc2c(c1)C(=O)OC21c2ccc(O)cc2Oc2cc(O)ccc21 [Compound 9]

affinity against GCPIII (in words) (human recombinant GCPIII): no measurable affinity was detected
SMILES: O=C(O)CNC(=O)c1cc(CNC(=O)c2ccc(CNC(=O)[C@H]3C[C@H](NC(=O)CCNS(=O)(=O)c4ccc5ccccc5c4)CN3C(=O)c3nn(-c4ccccc4)c(=O)[nH]c3=O)cc2)cc(OCC(=O)NCCOCCOCCNC(=S)Nc2ccc3c(c2)C(=O)OC32c3ccc(O)cc3Oc3cc(O)ccc32)c1 [Compound 7]

Kd (human recombinant PSMA): 1 nM | Kd (human recombinant GCPIII): 1.2 nM and 1 nM
SMILES: O=C(O)CC[C@H](NC(=O)N[C@@H](CCC(=O)O)C(=O)O)C(=O)O [HIT3, (2S,2′S)-2,2′-(carbonyldiimino)dipentanedioic acid, reference compound]
IC50 (PSMA): 47 nM

SMILES: O=C([O-])CN1CCN(CC(=O)[O-])CCN(CC(=O)NCC2CCC(C(=O)N[C@@H](Cc3ccc4ccccc4c3)C(=O)NCCCC[C@H](NC(=O)N[C@@H](CCC(=O)O)C(=O)O)C(=O)O)CC2)CCN(CC(=O)[O-])CC1.[177Lu+3] (stereo partly shown) [Pluvicto™]
Tumor (HT1080.hPSMA) uptake (HT1080.hPSMA tumors; 18: 1 nmol/mouse, Pluvicto 0.5 nmol/mouse, 1 MBq): 32.4 %ID/g | Kidney uptake (HT1080.hPSMA tumors): 2.16 %ID/g | Tumor-to-organ ratio, Blood (T : B) (HT1080.hPSMA tumors): 2079 | overall response rate [1]: 30% | overall survival [1]: 15.3 months

affinity against GCPIII (in words) (human recombinant GCPIII): no measurable affinity was detected
SMILES: O=C(O)CNC(=O)c1cc(CNC(=O)c2ccc(CNC(=O)[C@H]3C[C@H](NC(=O)CCNS(=O)(=O)c4ccc5ccccc5c4)CN3C(=O)c3nn(-c4ccccc4)c(=O)[nH]c3=O)cc2)cc(OCC(=O)N[C@@H](CCCCNC(=S)Nc2ccc3c(c2)C(=O)OC32c3ccc(O)cc3Oc3cc(O)ccc32)C(=O)O)c1 [Compound 5]

Kd (human recombinant PSMA): > 10000 nM | affinity against GCPIII (in words) (human recombinant GCPIII): no measurable affinity was detected
SMILES: O=C(CCNS(=O)(=O)c1ccc2ccccc2c1)N[C@H]1C[C@H](C(=O)NCCOCCOCCNC(=S)Nc2ccc3c(c2)C(=O)OC32c3ccc(O)cc3Oc3cc(O)ccc32)N(C(=O)c2nn(-c3ccccc3)c(=O)[nH]c2=O)C1 [Compound 8, (2R,4S) -N-(2-(2-(2-(3-(3',6'-dihydroxy-3-oxo-3H-spiro[isobenzofuran-1,9'-xanthen]-5-yl)thioureido)ethoxy)ethoxy)ethyl)-1-(3,5-dioxo-2-phenyl-2,3,4,5-tetrahydro-1,2,4-triazine-6-carbonyl)-4-(3-(naphthalene-2-sulfonamido)propanamido)pyrrolidine-2-carboxamide]

SMILES: O=C(CCNS(=O)(=O)c1ccc2ccccc2c1)N[C@H]1C[C@H](C(=O)O)N(C(=O)c2nn(-c3ccccc3)c(=O)[nH]c2=O)C1 [HIT2]
binding to PSMA on cells, fluorescence shift by flow cytometry (HT1080.hPSMA cells): not able to interact with PSMA on tumor cells

SMILES: N#Cc1cccc(C[C@H](NC(=O)c2nn(-c3ccccc3)c(=O)[nH]c2=O)C(=O)N[C@@H](Cc2ccc(CP(=O)(O)O)cc2)C(=O)N[C@@H](CCCCNC(=S)Nc2ccc3c(c2)C(=O)OC32c3ccc(O)cc3Oc3cc(O)ccc32)C(=O)O)c1 [Compound 1]
Kd (human recombinant PSMA): 260 ± 5 nM | Kd (human recombinant GCPIII): 600 ± 3 nM

affinity against GCPIII (in words) (human recombinant GCPIII): no measurable affinity was detected
SMILES: O=C(CCNS(=O)(=O)c1ccc2ccccc2c1)N[C@H]1C[C@H](C(=O)N[C@@H](CCCCNC(=S)Nc2ccc3c(c2)C(=O)OC32c3ccc(O)cc3Oc3cc(O)ccc32)C(=O)O)N(C(=O)c2nn(-c3ccccc3)c(=O)[nH]c2=O)C1 [Compound 6]
